Screening data (PubChem)
In the library only some 4.3% were active in any assay of this set; here they are far more common.
Lipid droplet: inhibitors of hepatocyte lipid droplet formation, primary screen, imaging, high-throughput imaging, BODIPY stain; AID 1656, 2009; AML12 mouse hepatocytes, oleate lipid droplets; 0.4% of 240,000 active; inhibition, % at 6.5 µM;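 active = lipid droplet intensity inhibited by at least 50%, with more than 500 cells counted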
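Test system: AML12 mouse liver cells; schedule: overnight exposure; technique: high-content imaging of BODIPY-stained droplets and DAPI nuclei; read-out: % inhibition of corrected integrated BODIPY droplet signal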
AHR activator: AHR activators, primary screen, cell-based, luminescence, luciferase reporter, human; AHR-responsive luciferase reporter cells; Aryl hydrocarbon receptor (Homo sapiens), P35869; activation, % at 5 µM; 2.5% of 320,000 active; in the data active = activation above about 47%
SMARCA2 act: SMARCA2 (BRM) function activators, primary screen, cell-based, luminescence, high throughput | 1% of 370,000 active | MG213 cells, MMTV-luciferase reporter, dexamethasone, overnight | activation, % at 9.1 µM | AID 652017, 2013; in the data active = activation above about 7.8%
SR-BI DiI inh: inhibitors of SR-BI mediated HDL lipid uptake, primary screen, ldlA[mSR-BI] cells, fluorescence, single point | Scavenger receptor class B member 1 (Mus musculus), Q61009 | inhibition, % at 12.5 µM | 0.96% of 320,000 active | ldlA[mSR-BI] CHO cells, DiI-HDL uptake fluorescence, 3 h;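 active = mean replicate inhibition of at least 70% and a set share of replicates each scoring 70 or more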
Target sequence (Q61009 whole entry, looked up): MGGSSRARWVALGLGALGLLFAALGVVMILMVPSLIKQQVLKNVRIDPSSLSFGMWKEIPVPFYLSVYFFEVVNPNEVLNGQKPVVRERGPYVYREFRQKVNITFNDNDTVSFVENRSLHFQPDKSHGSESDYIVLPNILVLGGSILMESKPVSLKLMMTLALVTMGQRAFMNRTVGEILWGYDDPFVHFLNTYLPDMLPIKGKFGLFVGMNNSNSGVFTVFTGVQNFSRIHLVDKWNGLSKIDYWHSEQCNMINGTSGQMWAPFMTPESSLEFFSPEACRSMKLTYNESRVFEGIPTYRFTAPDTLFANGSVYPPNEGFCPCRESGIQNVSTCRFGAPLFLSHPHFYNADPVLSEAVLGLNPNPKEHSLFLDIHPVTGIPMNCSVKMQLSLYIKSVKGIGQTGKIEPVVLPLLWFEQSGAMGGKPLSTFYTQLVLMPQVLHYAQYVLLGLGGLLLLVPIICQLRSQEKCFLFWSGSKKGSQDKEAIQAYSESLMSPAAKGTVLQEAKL
CR mimetic SO: reduction of superoxide in aged yeast, primary screen, HTS; S. cerevisiae aged cells, superoxide DHE fluorescence; active compounds read low; superoxide response (% of plate mean), % at 10 µM; 0.18% of 330,000 active;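 active = superoxide response under a set limit, about three screen SD below normal, cut at about 65% in these data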;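 also: yeast aged for seven days with compound at 30 °C before DHE staining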
SR-BI DiI-HDL act: activators of SR-BI mediated DiI-HDL uptake, primary screen, ldlA[mSR-BI] CHO cells, DiI fluorescence. 3 h; 100 = double the neutral-control signal. activation, % at 12.5 µM. 0.096% of 320,000 active. AID 504775, 2011;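 active = mean replicate activation of at least 60% and every replicate at or above 60%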
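Material: SR-BI-overexpressing, LDLR-lacking CHO cells | Dosing: Single compound concentration, delivered by pin transfer | Probe or stimulus: Labelled HDL, 10 µg/mL | Signal: Bottom-read cell fluorescence after medium removal, ex 550/em 595 nm | Schedule: 3 h, 37 °C | Evaluation: HDL uptake via cellular fluorescence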
SMARCA2 act conf: SMARCA2 (BRM) function activators, confirmation, cell-based, luminescence, triplicate. shares compounds with SMARCA2 act. MG213 cells, MMTV-luciferase with dexamethasone, overnight; MG213 cells expressing E1A, Rb sequestered; DMSO wells 0%, reference activator 100%. activation, % at 9.1 µM. 30% of 3,500 active. AID 652260, 2013;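 active = activation above its plate's cutoff, the mean activation of tested wells plus 3 SD, cut at about 7.9% in these data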
GAL4-VP16 Luc: GAL4-VP16 luciferase reporter activation, counter-screen for SMARCA2 (BRM) activator project, cell-based, pG5luc, luminescence, high throughput; HEK293 GAL4-VP16 pG5luc reporter; scaled: DMSO wells 0%, SAHA wells 100%; activation, % at 9.1 µM; 41% of 3,500 active; AID 686939, 2013; shares compounds with SMARCA2 act;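 active = activation above the solvent-only control well mean plus 3 SD, averaged across control plates, cut at about 5.2% in these data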
Each line names hits and unclear results; the compound was inactive in the other large screens (follow-up assays come after a bar, where shown).

Cc1nn(-c2cccc(Cl)c2)c2nc(-c3ccco3)cc(C(=O)O)c12	none
Cc1ccc(NC(=O)c2cnccn2)c(Br)c1	SMARCA2 act 10 | SMARCA2 act conf inactive | GAL4-VP16 Luc 6.2
CCCCN1C(=O)C(CC(=O)NCCCN(C)C)CC(C(=O)N(C(C)C)C(C)C)=C1C (stereo unspecified)	SMARCA2 act 13 (no result: Lipid droplet, AHR activator, SR-BI DiI inh, CR mimetic SO, SR-BI DiI-HDL act) | SMARCA2 act conf inactive | GAL4-VP16 Luc inactive
O=C(O)/C=C/C(=O)Nc1cccc2cccnc12	none
Fc1ccc(NC(=S)N/N=C/c2ccc(F)c(F)c2)cc1	none
O=C(Nc1ccc(-c2nc3cc(Cl)ccc3o2)cc1)C1CCCO1 (stereo unspecified)	AHR activator 55, SMARCA2 act 8.2 | SMARCA2 act conf inactive | GAL4-VP16 Luc 10
COc1ccc(COCC(O)CN2CCc3ccccc3C2)cc1OC (stereo unspecified)	SMARCA2 act 8.8 | SMARCA2 act conf inactive | GAL4-VP16 Luc inactive
CCOc1cc2c(cc1OCC)C(c1ccccc1)N(c1ccc(C(=O)O)cc1)C(=O)C2 (stereo unspecified)	SMARCA2 act 9.5 | SMARCA2 act conf inactive | GAL4-VP16 Luc inactive
Brc1ccc(Cn2c(-c3ccc(Br)o3)nc3ccccc32)o1	SMARCA2 act 12 (no result: AHR activator, CR mimetic SO) | SMARCA2 act conf 8.1 | GAL4-VP16 Luc inactive
Cc1ccc(C(=O)N/C(=C/c2ccco2)C(=O)NCC2CCCO2)cc1 (stereo unspecified)	SMARCA2 act 9.9 | SMARCA2 act conf inactive | GAL4-VP16 Luc inactive
COC(=O)CNc1c(-c2ccccc2)nc2ccc(Br)cn12	SMARCA2 act 14 | SMARCA2 act conf 11 | GAL4-VP16 Luc 6.8
CCCOc1ccc(-c2nnc(N)s2)cc1	SMARCA2 act 9.6 (no result: SR-BI DiI inh, SR-BI DiI-HDL act) | SMARCA2 act conf 11 | GAL4-VP16 Luc 8.0
COCC(=O)N1CC[C@H]2[C@@H]1c1cc(-c3cccc(OC)c3)ccc1N(C)[C@H]2CO	none (no result: Lipid droplet, AHR activator, SR-BI DiI inh, CR mimetic SO, SR-BI DiI-HDL act)
Cc1cc(C(=O)N/N=C/c2cccc(Cl)c2Cl)no1	AHR activator 47.1, SMARCA2 act 10.7 | SMARCA2 act conf inactive | GAL4-VP16 Luc 8.8
O=C(Nc1ccc(Cl)cn1)c1ccccc1[N+](=O)[O-]	none
C[C@@H]1CN([C@H](C)CO)C(=O)c2cc(NC(=O)Nc3ccccc3)ccc2O[C@@H](C)CCCCO[C@H]1CN(C)S(C)(=O)=O	none (no result: Lipid droplet, AHR activator, SR-BI DiI inh, CR mimetic SO, SR-BI DiI-HDL act)
CCOC(=O)C1=C(C(=O)OCC)C2N(Cc3ccc(C#N)cc3)c3ccccc3[C@@]23C[C@@H](C(=O)OC)N(S(=O)(=O)c2c(C)noc2C)C3=N1 (stereo partly specified)	none (no result: Lipid droplet, AHR activator, SR-BI DiI inh, CR mimetic SO, SR-BI DiI-HDL act)
CCn1c(-c2cccc(Br)c2)n[nH]c1=S	none
Cn1c(NCc2ccc(Cl)cc2)nc2ccccc21	SMARCA2 act 8.3 | SMARCA2 act conf 8.3 | GAL4-VP16 Luc 11.0
Cc1ccc(C(=O)O/N=C(\N)Cc2cccs2)cc1[N+](=O)[O-]	SMARCA2 act 8.2 | SMARCA2 act conf inactive | GAL4-VP16 Luc inactive
CN(C)c1cccc(C(=O)Nc2cccc(S(=O)(=O)NC3=NCCC3)c2)c1	SMARCA2 act 8.3 | SMARCA2 act conf 14.6 | GAL4-VP16 Luc 5.3
O=C1CCc2cc(Br)ccc2O1	SMARCA2 act 8.7 (no result: Lipid droplet, AHR activator, CR mimetic SO) | SMARCA2 act conf inactive | GAL4-VP16 Luc inactive
O=C(CSc1ccc2nnc(-c3ccccn3)n2n1)Nc1ccc2c(c1)OCCO2	none (no result: Lipid droplet)
